In ChEMBL document CHEMBL1153526, “Design, synthesis, and pharmacological activities of dynorphin A analogues cyclized by ring-closing metathesis” (J Med Chem, 2009):

Biological target: Kappa-type opioid receptor (Rattus norvegicus) (UniProt P34975)
Assay: Agonist activity at rat cloned kappa opioid receptor expressed in CHO cells assessed as inhibition of forskolin-induced cAMP production by scintillation counting relative to Dyn A-(1-13)NH2
Assay type: functional, cell-based
Settings: concentration not given here
Method in brief: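 CHO cells stably expressing cloned rat κ receptor, washed in F12 and labelled 4 h with [3H]adenine. Then 40 min at 37 °C with 50 μM forskolin, peptidase inhibitors (bestatin, captopril, L-leucyl-L-leucine) and peptide at 0.1–10,000 nM in 10-fold steps. [3H]cAMP isolated on cation exchange resin and alumina, [14C]cAMP added for recovery, scintillation counted. Efficacy relative to Dyn A-(1-13)NH2. Mean ± SEM, ≥3 assays.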

Kappa-type opioid receptor (Rattus norvegicus), sequence (P34975 whole entry): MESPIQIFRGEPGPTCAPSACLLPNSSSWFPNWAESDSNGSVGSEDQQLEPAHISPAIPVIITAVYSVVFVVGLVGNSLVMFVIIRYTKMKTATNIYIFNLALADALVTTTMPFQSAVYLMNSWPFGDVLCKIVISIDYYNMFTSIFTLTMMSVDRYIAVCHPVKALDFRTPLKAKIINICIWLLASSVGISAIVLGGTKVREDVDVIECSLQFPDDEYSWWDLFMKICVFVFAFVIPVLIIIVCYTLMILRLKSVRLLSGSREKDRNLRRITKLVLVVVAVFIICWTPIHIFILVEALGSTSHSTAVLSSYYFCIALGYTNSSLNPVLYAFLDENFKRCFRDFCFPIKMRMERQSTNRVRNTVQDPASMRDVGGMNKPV

Structure (SMILES) | inhibition [%]
CC[C@H](C)[C@H](NC(=O)[C@H](CCCN=C(N)N)NC(=O)[C@H](CCCN=C(N)N)NC(=O)[C@H](CC(C)C)NC(=O)[C@H](Cc1ccccc1)NC(=O)CNC(=O)CNC(=O)[C@@H](N)Cc1ccc(O)cc1)C(=O)N[C@@H](CCCN=C(N)N)C(=O)N1CCC[C@H]1C(=O)N[C@@H](CCCCN)C(N)=O | 100
N=C(N)NCCC[C@@H]1NC(=O)[C@@H](NC(=O)[C@H](Cc2ccccc2)NC(=O)CNC(=O)CNC(=O)[C@@H](N)Cc2ccc(O)cc2)C/C=C\C[C@@H](C(=O)N[C@@H](CCCNC(=N)N)C(=O)N2CCC[C@H]2C(=O)N[C@@H](CCCCN)C(N)=O)NC(=O)[C@H](CCCNC(=N)N)NC1=O | 110
